# Assays:
# Escherichia coli [1] = experiment: Antibacterial activity against Escherichia coli ATCC 35150 after 24 hrs by two fold serial dilution method; assay type: functional; details: ATCC 35150, 24 h
# How it was run: (§1)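 Broth two-fold serial dilution per CLSI, in nutrient broth. Inoculum from 24 h cultures at 28 ± 1 °C, adjusted in saline to 1×10^7-2×10^7 cfu/mL, then diluted to 1×10^5-2×10^5 cfu/mL. Test range 256 down to 0.50 µM and lower. Tubes held 24 h at 28 ± 1 °C. MIC read visually. Enrofloxacin and norfloxacin served as standards.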
# Escherichia coli [2] = experiment: Bactericidal activity against Escherichia coli ATCC 35150 incubated for 24 hrs followed by re-plating on nutrient agar and measured after overnight incubation by two fold serial dilution method; assay type: functional; details: ATCC 35150, 24 h
# How it was run: (§2)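 After the MIC read, 100 µl from every tube without visible growth was spread on nutrient agar lacking compound. Plates were incubated overnight at 28 ± 1 °C. MBC was taken as the lowest concentration killing >99.9% of the initial population, seen as no growth on agar.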
# Streptococcus agalactiae [3] = experiment: Bactericidal activity against Streptococcus agalactiae WB1445 incubated for 24 hrs followed by re-plating on nutrient agar and measured after overnight incubation by two fold serial dilution method; assay type: functional; details: WB1445, 24 h; how it was run: as §2
# Streptococcus agalactiae [4] = experiment: Antibacterial activity against Streptococcus agalactiae WB1445 after 24 hrs by two fold serial dilution method; assay type: functional; details: WB1445, 24 h; how it was run: as §1
# Flavobacterium columnare [5] = experiment: Antibacterial activity against Flavobacterium columnare FC-G1 after 24 hrs by two fold serial dilution method; assay type: functional; details: FC-G1, 24 h; how it was run: as §1
# Staphylococcus aureus [6] = experiment: Antibacterial activity against Staphylococcus aureus ATCC 29213 after 24 hrs by two fold serial dilution method; assay type: functional; details: ATCC 29213, 24 h; how it was run: as §1
# Staphylococcus aureus [7] = experiment: Bactericidal activity against Staphylococcus aureus ATCC 29213 incubated for 24 hrs followed by re-plating on nutrient agar and measured after overnight incubation by two fold serial dilution method; assay type: functional; details: ATCC 29213, 24 h; how it was run: as §2
# Flavobacterium columnare [8] = experiment: Bactericidal activity against Flavobacterium columnare FC-G1 incubated for 24 hrs followed by re-plating on nutrient agar and measured after overnight incubation by two fold serial dilution method; assay type: functional; details: FC-G1, 24 h; how it was run: as §2
# [9] = Inhibition of Escherichia coli ATCC 35150 FabI in presence of t-O-NAC and NADH up to 1 min by spectrophotometric analysis
# How it was run: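 Recombinant His-tagged FabI, expressed in E. coli BL21(DE3) and purified on Ni-NTA, was used at 20 µL of 100 µg/mL stock in 0.1 M PBS-DTT. Compounds were tested at 128-1 µM with 10 µL of 4 mM t-O-NAC, and 20 µL of 2 mM NADH started the reaction. NADH oxidation was followed at 340 nm for 1 min. IC50 came from dose-response plots.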
# [10] = target: T1, Enoyl-(Acyl-carrier-protein) reductase II (Streptococcus agalactiae serotype V (strain ATCC BAA-611 / 2603 V/R), UniProt Q8E1K8); experiment: Inhibition of Streptococcus agalactiae WB1445 FabK in presence of t-O-NAC and NADH up to 1 min by spectrophotometric analysis
# T1 sequence (Q8E1K8 whole entry): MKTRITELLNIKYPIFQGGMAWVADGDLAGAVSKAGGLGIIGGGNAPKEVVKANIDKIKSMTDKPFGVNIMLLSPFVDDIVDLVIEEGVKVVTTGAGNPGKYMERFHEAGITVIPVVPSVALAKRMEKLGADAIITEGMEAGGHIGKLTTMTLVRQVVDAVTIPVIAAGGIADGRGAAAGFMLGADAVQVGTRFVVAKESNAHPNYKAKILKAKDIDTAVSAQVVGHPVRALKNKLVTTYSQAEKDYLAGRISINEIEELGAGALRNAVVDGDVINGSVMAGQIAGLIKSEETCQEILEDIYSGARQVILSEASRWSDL
# How it was run: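 Recombinant His-tagged FabK (20 µL of 150 µg/mL stock) was assayed in 100 µL of 0.1 M ADA-DTT, pH 6.5, against compounds at 128-1 µM, with 10 µL of 4 mM t-O-NAC. Addition of 20 µL of 2 mM NADH started the reaction. Absorbance at 340 nm was read for 1 min. IC50 was estimated from dose-response curves.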
Compound,MIC (Escherichia coli [1]) [µM],MBC (Escherichia coli [2]) [µM],MBC (Streptococcus agalactiae [3]) [µM],MIC (Streptococcus agalactiae [4]) [µM],MIC (Flavobacterium columnare [5]) [µM],MIC (Staphylococcus aureus [6]) [µM],MBC (Staphylococcus aureus [7]) [µM],MBC (Flavobacterium columnare [8]) [µM],IC50 [9] [µM],IC50 [10] [µM]
CCn1cc(C(=O)O)c(=O)c2cc(F)c(N3CCNCC3)cc21 [NORFLOXACIN],1,2,128,64,32,32,64,128,,
CCN1CCN(c2cc3c(cc2F)c(=O)c(C(=O)O)cn3C2CC2)CC1 [ENROFLOXACIN],1,2,16,8,2,2,4,2,,
Cc1nccn1CCOc1ccc2ccc(=O)oc2c1,64,256,> 256,> 256,> 256,> 256,> 256,> 256,,
Cc1cn(CCCCCCCCOc2ccc3ccc(=O)oc3c2)cn1,> 256,> 256,16,4,4,8,64,8,117,1.75
O=c1ccc2ccc(OCCCCCCBr)cc2o1,> 256,> 256,> 256,> 256,> 256,> 256,> 256,> 256,,
O=c1ccc2ccc(OCCCCCCCCn3cncn3)cc2o1,,,64,32,64,,,128,79.5,7.68
O=c1ccc2ccc(OCCCCBr)cc2o1,> 256,> 256,> 256,> 256,> 256,> 256,> 256,> 256,,
Cc1cn(CCCCOc2ccc3ccc(=O)oc3c2)cn1,16,32,> 256,> 256,> 256,> 256,> 256,> 256,,
Cc1cc(=O)oc2cc(OCCCCCCCCn3ccnc3C)ccc12,> 256,> 256,16,16,4,64,256,8,,
O=c1ccc2ccc(OCCCCCCn3cnc4ccccc43)cc2o1,> 256,> 256,128,32,32,32,256,128,,
O=c1ccc2ccc(OCCBr)cc2o1,> 256,> 256,> 256,> 256,> 256,> 256,> 256,> 256,,
O=c1ccc2ccc(OCCCCCCCCCCBr)cc2o1,> 256,> 256,> 256,> 256,> 256,> 256,> 256,> 256,,
O=c1ccc2ccc(OCCn3ccnc3-c3ccccc3)cc2o1,128,512,> 256,> 256,> 256,> 256,> 256,> 256,,
Cc1cc(=O)oc2cc(OCCCCCCCCn3cncn3)ccc12,> 256,> 256,64,32,16,32,256,64,,
O=c1ccc2ccc(OCCn3ccnc3)cc2o1,128,256,> 256,> 256,> 256,> 256,> 256,> 256,,
O=c1ccc2ccc(OCCCCCCn3ccnc3-c3ccccc3)cc2o1,> 256,> 256,> 256,> 256,> 256,> 256,> 256,> 256,,
